The results in this text go back to ChEMBL document CHEMBL1133651, “Thiazoloindans and thiazolobenzopyrans: a novel class of orally active central dopamine (partial) agonists” (J Med Chem, 2000).

In series [1] the target is T1, D(2) dopamine receptor (Homo sapiens, UniProt P14416). The series is described as follows: in vitro binding affinity was determined on human Dopamine receptor D2L expressed in chinese hamster ovary(CHO) K-1 cells using [3H]spiperone as radioligand. Format: cell-based, CHO-K1. The method, boiled down:
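Antagonist binding: displacement of [³H]spiperone from human DA D2L, D3 or D4.2 receptors expressed in CHO K-1 cells; Ki as mean of three separate experiments, varying by no more than 25%; high- and low-affinity Ki reported separately where applicable.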

Series [2] is described as follows: Inhibitory concentration of lipid peroxidation (LPO). Format: functional.
Series [3] deals with T1, D(2) dopamine receptor. The series is described as follows: in vitro binding affinity was determined on human Dopamine receptor D2L expressed in chinese hamster ovary(CHO) K-1 cells using [3H]-0437 as radioligand. It counts as cell-based, CHO-K1. The essentials: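 Human DA D2L receptor expressed in CHO K-1 cells; agonist radioligand displacement ([³H]N-0437 or [³H]NPA); Ki as mean of three separate experiments, varying by no more than 25%.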

Series [4] addresses D(3) dopamine receptor (Homo sapiens, UniProt P35462). The series is described as follows: in vitro binding affinity was determined on human Dopamine receptor D3 expressed in chinese hamster ovary(CHO) K-1 cells using [3H]spiperone as radioligand. Format: cell-based, CHO-K1.
The target in series [5] is D(2) dopamine receptor (Rattus norvegicus) (UniProt P61169). Kind of series: compound was tested for intrinsic activity for thymidine uptake in CHO-L6 cells transfected with rat Dopamine receptor D2L. Format: functional, cell-based. The essentials: (§1)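 Mitogenesis assay for agonism: [³H]thymidine uptake measured in CHO-L6 cells transfected with rat D2L receptor. Intrinsic activity expressed relative to quinpirole, taken as full agonist (IA 100%). Means of three determinations.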

For series [6], the target named is T2, D(3) dopamine receptor (Rattus norvegicus, UniProt P19020). The series is described as follows: Effective concentration was determined as thymidine uptake in CHO-L6 cells transfected with the rat Dopamine receptor D3 by mitogenesis assay. It counts as functional, cell-based.
Series [7] can be described thus: Log d of compound was determined. Format: physicochemical. Conditions: octanol/water.
Series [8] deals with T1, D(2) dopamine receptor. Kind of series: in vitro binding affinity was determined on human Dopamine receptor D2L expressed in chinese hamster ovary(CHO) K-1 cells using [3H]NPA as radioligand. Format: cell-based, CHO-K1. The essentials: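 Displacement of agonist radioligand [³H]NPA from human D2L receptors expressed in CHO K-1 cells. Ki is the mean of three separate experiments, with results varying by no more than 25%.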

The target in series [9] is T2, D(3) dopamine receptor. Kind of series: Effective concentration was determined as thymidine uptake in CHO-L6 cells transfected with the rat Dopamine receptor D3 by mitogenesis assay (intrinsic activity).
The target in series [10] is D(2) dopamine receptor (Rattus norvegicus) (UniProt P61169). The series is described as follows: Inhibition of quinpirole (30 nM)-stimulated [3H]thymidine uptake in CHO-L6 cells transfected with the rat Dopamine receptor D2L;compound is active showing test concentration ranging from 0.1 nM - 1 uM. Format: functional, cell-based.
Series [11] concerns the target T3, D(2) dopamine receptor (Rattus norvegicus, UniProt P61169). The series is described as follows: Effective concentration was determined as thymidine uptake in CHO-L6 cells transfected with the rat Dopamine receptor D2L by mitogenesis assay (intrinsic activity). It counts as functional, cell-based. The essentials: as §1
For series [12], the target named is T4, D(4) dopamine receptor (Homo sapiens, UniProt P21917).
T4 sequence (P21917 whole entry): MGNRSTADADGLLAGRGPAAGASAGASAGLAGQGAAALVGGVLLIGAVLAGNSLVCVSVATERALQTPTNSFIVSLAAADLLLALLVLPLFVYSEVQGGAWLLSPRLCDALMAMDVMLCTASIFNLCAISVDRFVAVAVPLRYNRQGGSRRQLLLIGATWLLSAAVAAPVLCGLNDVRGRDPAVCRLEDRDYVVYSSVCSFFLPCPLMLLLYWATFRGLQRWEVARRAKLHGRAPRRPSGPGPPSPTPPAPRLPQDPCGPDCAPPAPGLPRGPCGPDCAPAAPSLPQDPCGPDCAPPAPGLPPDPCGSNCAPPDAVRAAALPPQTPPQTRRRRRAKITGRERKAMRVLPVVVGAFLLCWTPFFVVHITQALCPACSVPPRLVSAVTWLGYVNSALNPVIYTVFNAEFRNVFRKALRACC
The series is described as follows: in vitro binding affinity was determined on human Dopamine receptor D4 expressed in chinese hamster ovary(CHO) K-1 cells using [3H]spiperone as radioligand. Format: cell-based, CHO-K1. The method, boiled down:
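Displacement of [³H]spiperone from human D4.2 receptors expressed in CHO K-1 cells; Ki values are means of three separate experiments, which varied by no more than 25%.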

In series [13] the target is D(3) dopamine receptor (Rattus norvegicus) (UniProt P19020). Particulars: CHO-L6.
Series [14] has as its target D(2) dopamine receptor (Rattus norvegicus) (UniProt P61169). The series is described as follows: Inhibition of quinpirole (30 nM)-stimulated [3H]thymidine uptake in CHO-L6 cells transfected with the rat Dopamine receptor D2L; NA is not active. It counts as functional, cell-based.
The target of series [15] is D(3) dopamine receptor (Rattus norvegicus) (UniProt P19020). Conditions: CHO-L6. This is another data set of the same source.
Series [16] addresses D(2) dopamine receptor (Rattus norvegicus) (UniProt P61169). The series is described as follows: Inhibition of quinpirole (30 nM)-stimulated [3H]thymidine uptake in CHO-L6 cells transfected with the rat Dopamine receptor D2L; compound is active showing test concentration ranging from 0.1 nM - 1 uM. Format: functional, cell-based.
Series [17] addresses T3, D(2) dopamine receptor. The series is described as follows: Effective concentration was determined as thymidine uptake in CHO-L6 cells transfected with the rat Dopamine receptor D2L by mitogenesis assay. Format: functional, cell-based. The method, boiled down: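 Agonism read as [³H]thymidine uptake (mitogenesis) in CHO-L6 cells transfected with rat DA D2L receptor; intrinsic activity expressed relative to quinpirole (full agonist, IA 100%); test concentrations 0.1 nM to 1 µM; means of three determinations ± SEM.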

For orientation: Ki means a dissociation constant, usually derived from enzyme kinetics or from competition with a known ligand. A higher Ki goes with weaker binding. Broadly, the IC50 is the concentration that inhibits the measured activity by half. A higher IC50 goes with weaker potency in that assay. For orientation: EC50 means the concentration needed to bring the measured effect to its halfway point. A word on the logD: it is lipophilicity at a set pH, counting ionised and neutral species.

Calls of active or inactive are those of the source. The calls are words filed in the database; no cut-off is given here.

D(3) dopamine receptor (Homo sapiens, UniProt P35462), sequence (P35462 whole entry): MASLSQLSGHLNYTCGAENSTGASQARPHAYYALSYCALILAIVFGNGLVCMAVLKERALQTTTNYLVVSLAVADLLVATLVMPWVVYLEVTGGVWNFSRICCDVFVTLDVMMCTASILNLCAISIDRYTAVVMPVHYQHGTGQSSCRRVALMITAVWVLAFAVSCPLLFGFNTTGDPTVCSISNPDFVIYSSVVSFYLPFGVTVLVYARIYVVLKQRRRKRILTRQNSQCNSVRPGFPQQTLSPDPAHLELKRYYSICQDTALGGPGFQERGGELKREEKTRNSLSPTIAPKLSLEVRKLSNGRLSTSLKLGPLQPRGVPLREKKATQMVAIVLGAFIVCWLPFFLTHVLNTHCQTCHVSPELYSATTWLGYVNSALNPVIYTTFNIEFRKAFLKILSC
T1 sequence (P14416 whole entry): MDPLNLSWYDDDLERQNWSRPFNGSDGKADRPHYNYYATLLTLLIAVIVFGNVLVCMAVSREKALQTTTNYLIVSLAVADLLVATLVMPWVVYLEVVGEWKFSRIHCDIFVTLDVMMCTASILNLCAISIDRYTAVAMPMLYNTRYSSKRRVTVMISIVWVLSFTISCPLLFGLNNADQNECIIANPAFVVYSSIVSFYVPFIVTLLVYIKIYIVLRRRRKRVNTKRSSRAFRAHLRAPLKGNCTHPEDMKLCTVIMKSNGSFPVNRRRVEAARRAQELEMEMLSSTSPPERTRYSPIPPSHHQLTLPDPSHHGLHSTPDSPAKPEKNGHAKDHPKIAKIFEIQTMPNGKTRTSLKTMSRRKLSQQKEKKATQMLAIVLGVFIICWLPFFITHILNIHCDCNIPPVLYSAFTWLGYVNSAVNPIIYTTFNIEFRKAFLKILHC
D(3) dopamine receptor (Rattus norvegicus), sequence (P19020 whole entry): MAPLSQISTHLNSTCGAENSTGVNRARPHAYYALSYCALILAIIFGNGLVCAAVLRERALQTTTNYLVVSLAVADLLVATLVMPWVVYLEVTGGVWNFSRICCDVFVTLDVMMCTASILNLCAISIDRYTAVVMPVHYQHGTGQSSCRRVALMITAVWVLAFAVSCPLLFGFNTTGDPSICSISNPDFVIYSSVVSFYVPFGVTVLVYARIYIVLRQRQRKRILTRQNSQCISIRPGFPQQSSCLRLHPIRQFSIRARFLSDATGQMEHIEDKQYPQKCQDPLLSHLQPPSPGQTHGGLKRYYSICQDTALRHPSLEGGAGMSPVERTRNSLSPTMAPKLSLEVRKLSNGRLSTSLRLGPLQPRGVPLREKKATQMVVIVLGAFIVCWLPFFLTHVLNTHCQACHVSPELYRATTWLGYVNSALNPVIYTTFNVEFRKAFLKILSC
T2 sequence (P19020 whole entry): as above
T3 sequence (P61169 whole entry): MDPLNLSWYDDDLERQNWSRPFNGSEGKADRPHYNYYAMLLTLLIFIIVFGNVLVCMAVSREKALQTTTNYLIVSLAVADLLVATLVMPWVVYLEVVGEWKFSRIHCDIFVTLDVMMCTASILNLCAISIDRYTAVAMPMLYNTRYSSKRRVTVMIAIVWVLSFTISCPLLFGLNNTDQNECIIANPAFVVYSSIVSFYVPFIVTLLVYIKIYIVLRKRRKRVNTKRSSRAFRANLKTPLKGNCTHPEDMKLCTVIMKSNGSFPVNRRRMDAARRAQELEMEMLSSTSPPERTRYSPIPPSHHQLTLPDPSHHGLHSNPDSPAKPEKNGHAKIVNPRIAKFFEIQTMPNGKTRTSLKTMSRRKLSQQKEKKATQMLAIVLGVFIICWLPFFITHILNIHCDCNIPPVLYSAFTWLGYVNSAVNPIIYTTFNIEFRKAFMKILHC
D(2) dopamine receptor (Rattus norvegicus), sequence (P61169 whole entry): as above

`CCCN(CCC)C1COc2c(ccc3sc(N)nc23)C1` (centres undefined): the Ki in series [1] was 3510 nM; in series [3], 536 nM; in series [4] it was 1400 nM. Moreover, the IC50 in series [2] came out at 5000 nM.

As for `CCCN[C@H]1CCc2nc(N)sc2C1` [PRAMIPEXOLE], in series [5], the Intrinsic activity amounted to 90%. Further, the half-maximal effective concentration (EC50) in [6] worked out at 0.21 nM.

In turn, `CCCN(CCC)C1Cc2cc3nc(N)sc3cc2C1` (centres undefined) displayed a logD in series [7] of 1.66. The compound also displayed an Intrinsic activity in series [5] of 28%. Further, the Ki stood at 27 nM in series [8], 272 nM in series [12] and 1.4 nM in series [4]. The figures for the EC50 in series [9] and in [11] were greater than 1000 nM and 5.7 nM, respectively. The Inhibitory activity result in series [10] and in [13] was “Active” in each case. The same compound had an IC50 in series [2] of 60000 nM.

`CCCN(CCC)C1Cc2ccc3nc(N)sc3c2C1` (centres undefined): the Intrinsic activity in series [5] stood at 71%. Moreover, the results for the inhibition constant (Ki) in series [8] and in series [4] were 500 nM and 11 nM, respectively. Further, the EC50 was greater than 1000 nM in [9] and 18.7 nM in [11]. The NA result in series [14] was “inactive”. In addition, the concentration for half-maximal inhibition (IC50) in series [2] is 30000 nM; in [12], greater than 10000 nM. In [15], the Inhibitory activity entry is “Active”.

In series [7], `CCCNC1Cc2cc3nc(N)sc3cc2C1` (centres undefined) showed a logD of 0.19. Also, the results for the Ki in series [8], in series [12] and in series [4] were 1350 nM, greater than 3330 nM and greater than 10000 nM, respectively. Moreover, the IC50 in series [2] was greater than 100000 nM.

Compound `CCCN(CCC)C1COc2ccc3nc(N)sc3c2C1` (centres undefined) registered an Intrinsic activity in series [5] of 7%. Also, the Ki in [1] was 5920 nM; in [3] it was 47 nM; in series [4] it was 510 nM. Also, 50000 nM corresponded to half-maximal inhibition in [2] (IC50). For the same compound, the Inhibitory activity entry in series [16] and in series [13] was “Active” each time. Also, the EC50 in series [17] was 148 nM; in series [6], greater than 1000 nM.
